# Reference: PubChem BioAssay AID624038 (The Scripps Research Institute Molecular Screening Center, 2012)
# Values joined by “and” are separate entries in the source; they are usually repeats but may differ in a detail not shown here. Equal values may be shown once. About 1,100 (0.31%) of roughly 360,000 compounds were called active.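 How the source made its calls: active means activation above the run cutoff, the mean activation of all test compounds plus 3 SD (cut at about 18% in these data); inactive means the rest.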 Shown is part of a subset that was picked to be rich in actives. Some compounds were tested as several samples or in several runs, with calls that do not always agree.
# Molecular target: Muscarinic acetylcholine receptor M5 (Homo sapiens) (UniProt P08912)
# Sequence (P08912 whole entry, looked up): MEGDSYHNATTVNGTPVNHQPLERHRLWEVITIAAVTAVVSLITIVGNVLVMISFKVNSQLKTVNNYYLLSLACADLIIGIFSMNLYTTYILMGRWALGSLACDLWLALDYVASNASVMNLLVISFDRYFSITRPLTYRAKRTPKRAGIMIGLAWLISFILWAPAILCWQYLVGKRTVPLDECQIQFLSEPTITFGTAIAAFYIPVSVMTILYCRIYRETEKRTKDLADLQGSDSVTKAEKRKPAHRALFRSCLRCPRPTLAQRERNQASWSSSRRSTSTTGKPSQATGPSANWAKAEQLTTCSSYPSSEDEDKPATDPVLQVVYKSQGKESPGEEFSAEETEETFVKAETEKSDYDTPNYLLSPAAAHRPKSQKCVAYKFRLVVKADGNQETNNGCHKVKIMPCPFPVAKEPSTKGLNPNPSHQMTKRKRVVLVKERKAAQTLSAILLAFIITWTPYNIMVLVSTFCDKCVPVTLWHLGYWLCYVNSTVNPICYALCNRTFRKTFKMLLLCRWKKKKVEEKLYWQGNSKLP
# Assay: CHRM5 PAMs potentiating acetylcholine calcium signal – CHO-K1 cells, Fluo-8 calcium fluorescence, primary screen (AID 624038)
# Details: CHO-K1 hM5, Fluo-8 calcium, ACh EC20 PAM; at 3 µM; stronger effect = higher value; 0% = ACh EC20, 100% = ACh EC100
# In short: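 Probe or stimulus: acetylcholine, EC20 level; Assay system: human M5 receptor in CHO-K1 cells; Schedule: compound preincubation 140 s before EC20 acetylcholine addition; Technique: intracellular calcium via Fluo-8 fluorescence; Dosing: single-point, 3 µM nominal; Read-out basis: percent activation from peak-over-basal fluorescence ratio, scaled EC20-to-EC100 acetylcholine; Repeats: one well per compound, no replicates.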
row,SMILES,activation
1,O=C(CN1C(=O)NC(Cc2ccccc2)(Cc2ccccc2)C1=O)NCC1CCCCC1,-4.45% (inactive)
2,CCCCOP(=O)(c1ccc(N(C)C)cc1)C(O)c1cc(OC)ccc1OC (configuration not stated),4.18% (inactive)
3,COCCNC(=O)c1onc(CSc2cccc(C)c2)c1C(=O)O,-3.85% (inactive)
4,COCCNC(=O)C1CCCN(Cc2ccccc2Cl)CC1 (configuration not stated),0.83% (inactive)
5,O=C(O)c1ccc(COCC(F)(F)F)cc1,-0.76% (inactive)
6,Cc1ccc(C(c2sc3nc(C)nn3c2O)N2CCN(c3ccccc3)CC2)cc1 (configuration not stated),5.14% (inactive)
7,CCN(C[C@H]1N[C@@](CC)(C(=O)OC)[C@H]2C(=O)N(C)C(=O)[C@@H]12)C(=O)Nc1ccc(F)cc1,-0.26% (inactive)
8,CCN(Cc1nc2ccccc2c(=O)[nH]1)Cc1cc(=O)oc2cc(C)c(C)cc12,-12.3% (inactive)
9,CCOc1ccc(C(=O)CCC(=O)Nc2ccncc2)cc1,-11.9% (inactive)
10,CC(=O)c1c(C)[nH]c(C(=O)NCCCN2CCCC2)c1C,18.1% (active)
11,CC(NCc1cccs1)C(=O)Nc1cc(Cl)cc(Cl)c1 (configuration not stated),-6.98% (inactive)
12,CCOC(=O)c1c(C)[nH]c(C(=O)NCCN2CCOCC2)c1C,-4.21% (inactive)
13,COc1ccc(C(=O)NC2CCN(C(=O)Nc3ccc(F)cc3)CC2)cc1,1.29% (inactive)
14,Cc1cc(C)n(-c2cc(Oc3ccccc3)ncn2)n1,34.2% (active)
15,CCOC(=O)c1cnc(-n2nc(C)cc2C)nc1NNc1cc(C)nc(-c2ccccc2)n1,0.83% (inactive)
16,CCOc1ccc(C(=O)NC2CCN(C(=O)Nc3ccccc3OC)CC2)cc1,19.6% (active)
17,CC(C)CN1CCNC(=O)C1CC(=O)N(C)CC1CCOCC1 (configuration not stated),1.55% (inactive)
18,CCCc1nc(N2CCN(C)CC2)c2sc(=S)n(-c3ccccc3)c2n1,-2.27% (inactive)
19,Brc1cccc(-c2nnc3n2CCC3)c1,-2.96% (inactive)
20,CSc1ccc(C(=O)C2CCCN(C(=O)c3ccc(C)nc3)C2)cc1 (configuration not stated),-1.27% (inactive)
21,CCCCSc1nnc(-c2ccc(C)cc2)o1,19.1% (active)
22,COc1ccccc1N(C)C(=O)c1cc(S(=O)(=O)N2CCc3ccccc32)cn1C,-2.97% (inactive)

row,SMILES,activation
1,COc1ccc(-c2c(C#Cc3ccccc3)c3ccccc3n2C)cc1,0.62% (inactive)
2,C=CCOC(=O)c1ccccc1C(=O)OCC=C,0.16% (inactive)
3,Cc1ccc(NC(=O)CSc2nnc(CNC(=O)c3ccccc3F)o2)cc1Cl,-1.76% (inactive)
4,Cc1nn(Cc2ccc(F)cc2)c(C)c1NC(=O)c1noc2c1CCc1ccccc1-2,-7.62% (inactive)
5,CCCCc1ccc(NC(=O)NCc2cccnc2)cc1,2.66% (inactive)
6,COc1ccc(/C=C(/NC(=O)c2ccco2)C(=O)Nc2ccc(C(C)=O)cc2)cc1,5.57% (inactive)
7,COC(=O)c1ccc(NC(=O)C23CC4CC(C2)CC(n2cnc(Cl)n2)(C4)C3)cc1,3.27% (inactive)
8,O=C(Nc1ccc(Cl)cn1)Nc1cccs1,29.7% (active)
9,O=C(NCc1ccccc1)C1c2ccccc2OCC(=O)N1C1CC1 (configuration not stated),6.75% (inactive)
10,Cc1nn(C)c(C(=O)NNC(=S)NC2CCCCC2)c1Cl,-3.58% (inactive)
11,OC[C@H]1O[C@@H](c2nc(-c3nc(-c4ccc(F)cc4)no3)cs2)[C@H](O)[C@@H](O)[C@H]1O,-2.26% (inactive)
12,CC(N)C12CC3CC(CC(O)(C3)C1)C2 (configuration not stated),-3.44% (inactive)
13,COCCNc1nc(N)c([N+](=O)[O-])c(NCCO)n1,-6.19% (inactive)
14,Cc1ccc(S(=O)(=O)N(C)C)cc1NC(=O)/C=C/c1cccs1,-1.18% (inactive)
15,Oc1c(C(c2cccs2)N2CCN(c3ccc(F)cc3)CC2)sc2ncnn12 (configuration not stated),-5.38% (inactive)
16,CCc1c(C)sc(NC(=O)c2cccs2)c1C(N)=O,-8.58% (inactive)
17,CN(C)c1ccc(/C=N/NC(=O)C(O)c2ccc(Br)cc2)cc1 (configuration not stated),20.2% (active)
18,CC(=O)N1CCN(CCN=CC2=C(O)CC(C)(C)CC2=O)CC1,-3.36% (inactive)
19,CCCNC(=O)COc1coc(CN2CCN(Cc3ccccc3)CC2)cc1=O,-3.51% (inactive)
20,O=C(O)C(CCc1ccccn1)c1ccccc1 (configuration not stated),19.2% (active)
21,CCN1CCN(C(=O)C2CCCN(S(=O)(=O)c3ccc(OC)c(OC)c3)C2)CC1 (configuration not stated),-3.07% (inactive)
22,Cc1cccc(-c2noc(-c3ccc(F)cc3)n2)c1,18.1% (active)

row,SMILES,activation
1,S=C(Nc1ccc(Br)cc1Cl)N1CCC2(CC1)OCCO2,-0.18% (inactive)
2,CC(=O)c1c(C)[nH]c(C(=O)NCc2ccc(C)cc2)c1C,11.5% (inactive)
3,CCOc1ccc(N2C(=O)CC(N(CCc3ccc(OC)c(OC)c3)C(=S)Nc3ccccc3)C2=O)cc1 (configuration not stated),21.9% (active)
4,CCCCN(CC)CCNC(=O)c1[nH]c(C)c(C(C)=O)c1C,-11.2% (inactive)
5,CCc1nnc(NS(=O)(=O)c2ccc(NC(=S)NC(=O)/C=C/c3cccs3)cc2)s1,2.07% (inactive)
6,C/C(=N\NC(=S)NC(C)C)c1ccc(C(C)(C)C)cc1,8.71% (inactive)
7,O=S(=O)(NCCc1ccncc1)c1ccccc1,8.02% (inactive)
8,O=C(CNc1cccc(S(=O)(=O)N2CCCCC2)c1)Nc1ccccc1F,2.99% (inactive)
9,O=C(NNc1nc(N2CCCC2)nc(N2CCCC2)n1)c1ccccc1,6.43% (inactive)
10,COC(=O)CNC(=O)c1ccccc1F,22.4% (active)
11,CC(C)(C)OC(=O)C[C@@H]1C/C=C\C[C@@H](CC(=O)N[C@H](CO)Cc2ccccc2)C(=O)NCCOC1=O,-2.01% (inactive)
12,O=C(O)c1n[nH]nc1-c1ccccc1,3.89% (inactive)
13,COc1cc(C(=O)NC2CCN(C)CC2)ccc1Nc1ncc2c(n1)N(C1CCC(O)CC1)CCC(=O)N2C (configuration not stated),-2.26% (inactive)
14,CCc1nc2ccc(C(=O)N3CCC(O)(Cc4ccccc4)CC3)cn2c1N(C)C(=O)Cc1ccccc1,1.27% (inactive)
15,Cc1ccc(C)c(N2CCN(C(=O)CCc3nc(-c4cccc(C(F)(F)F)c4)no3)CC2)c1,-0.63% (inactive)
16,CSc1ncc(Sc2ccccc2)c(C(=O)O)n1,23.2% (active)
17,O=C(Nc1cc(S(=O)(=O)N2CCOCC2)ccc1OCC(F)(F)F)c1ccc(N2CCCC2=O)cc1,-1.35% (inactive)
18,O=C(CCN1C(=O)[C@@H]2Cc3ccccc3CN2C1=O)NCc1ccccc1,21.5% (active)
19,CC(C)C(=O)N1CCN(CCN=CC2=C(O)CC(c3ccco3)CC2=O)CC1 (configuration not stated),18.8% (active) and 2.37% (inactive)
20,O=C(c1ccc(Br)o1)N1CCN(CCOc2ccccc2)CC1,4.96% (inactive)
21,CC(C)(C)n1nnnc1C(c1ccc2ncccc2c1)N1CCSCC1 (configuration not stated),-6.68% (inactive)
22,Cn1ncc2c(NNC(=O)Cc3cccc4ccccc34)ncnc21,6.42% (inactive)

row,SMILES,activation
1,CCCC1=Nc2cc(C(=O)NCc3ccco3)ccc2Sc2ccccc21,19.8% (active)
2,O=C(COc1ccc(Cl)cc1)NCCS(=O)(=O)N1CCN(c2ccc(F)cc2)CC1,-8.06% (inactive)
3,Cc1cc(C(=O)OCC(=O)Nc2nccs2)c2ccccc2n1,-1.11% (inactive)
4,CCOC(=O)C(C)N(c1ccccc1Cl)S(C)(=O)=O (configuration not stated),4.74% (inactive)
5,CCC(C)NC(=O)c1ccccc1NC(=O)c1ccccc1N(C)S(C)(=O)=O (configuration not stated),2.75% (inactive)
6,O=C(CS(=O)(=O)c1ccccc1)Nc1ccc(S(=O)(=O)Nc2ccccn2)cc1,-5.27% (inactive)
7,CCCCCCN1CCN(C2CN(Cc3cn(CCCCCC)nn3)S(=O)(=O)C2)CC1 (configuration not stated),0.04% (inactive)
8,c1ccc(CCc2ccccn2)cc1,-5.1% (inactive)
9,Cc1ccc(-c2nnc(CN3CCN(C)CC3)o2)cc1,5.27% (inactive)
10,CCCCNC(=O)c1ccccc1NC(=O)c1ccccc1N(C)S(C)(=O)=O,21.6% (active)
11,Cc1ccc(C(=O)OC2=CC(=O)CC(C)(C)C2)cc1,0.4% (inactive)
12,O=C(Cc1ccccc1Cl)N1CCN(c2ccccn2)CC1,-0.15% (inactive)
13,Cc1cccc(C(=O)NC2CCN(CC(=O)Nc3cccc(Cl)c3)CC2)c1,-2.77% (inactive)
14,COc1ccc(NC(=O)CS(=O)(=O)c2ccccc2)cc1,18.2% (active)
15,CCN(CC)Cc1csc2ccc(Br)cc12,-8.32% (inactive)
16,CCCC(C)NC(=O)C1CCN(C(=O)C2CC(=O)N(c3ccc(C)cc3)C2)CC1 (configuration not stated),1.21% (inactive)
17,CCOC(=O)CC1(NC(=O)c2cc(COc3cncc(Cl)c3)on2)CCCCC1,-12.1% (inactive)
18,COc1ccc(C(C(=O)NC2CCCCC2)N(C(=O)CCl)c2ccccc2Cl)cc1 (configuration not stated),28.1% (active)
19,CCC(C)(C)n1nnnc1C(c1ccc(OC)c(OC)c1)N1CCN(C(=O)c2ccco2)CC1 (configuration not stated),4.04% (inactive)
20,Cc1nn(Cc2ccccc2)c(C)c1NS(=O)(=O)c1ccccc1,-9.59% (inactive)
21,Cc1nc2sc(C(c3ccco3)N3CCOCC3)c(O)n2n1 (configuration not stated),20.1% (active)
22,Cc1ccc2nc3c(cc(C(=O)NCCc4ccccc4)c(=N)n3CC3CCCO3)c(=O)n2c1 (configuration not stated),2.81% (inactive)

row,SMILES,activation
1,COCCCNC(=O)C1CC(=O)N(c2ccc(C)cc2)C1 (configuration not stated),-2.16% (inactive)
2,Cc1ccc(S(=O)(=O)N(C)C)cc1NC(=O)CN1c2cccc3cccc(c23)S1(=O)=O,-2.16% (inactive)
3,Cc1cc(C)c2nc(N(CCN(C)C)C(=O)/C=C/c3cccs3)sc2c1,18.8% (active)
4,CCN(CC(=O)Nc1c(F)cccc1F)C(=O)c1ccc(Sc2nncn2C)c([N+](=O)[O-])c1,0.28% (inactive)
5,CCCCn1nc(C(=O)OCC(=O)Nc2sccc2C(N)=O)c2ccccc2c1=O,-5.8% (inactive)
6,O=C(Cn1[nH]c(=O)c2ccccc2c1=O)Nc1cccc(-c2nnc3n2CCCCC3)c1,22.3% (active)
7,Cc1nn(Cc2ccc(Cl)c(Cl)c2)c(C)c1NC(=O)c1cc(C2CC2)on1,-11.4% (inactive)
8,Cc1ccc(CNC(=O)CCN2C(=O)[C@@H]3Cc4ccccc4CN3C2=O)cc1,-3.61% (inactive)
9,C=CC[C@@H](CC(=O)N[C@@H](CO)Cc1ccccc1)C(=O)N[C@H](COC(=O)[C@H](CC=C)CC(=O)OC(C)(C)C)Cc1ccccc1,12.5% (inactive)
10,COc1ccc(C(C(=O)NC2CCCCC2)N(C(=O)c2snc(C(N)=O)c2N)c2ccccc2OC)cc1 (configuration not stated),-2.86% (inactive)
11,Cc1cccc(OCC(=O)OCC(=O)Nc2ccc(Cl)cn2)c1,5.11% (inactive)
12,COc1ccc(/C=N/NC(=O)C(C)N(c2ccc(OC)cc2)S(C)(=O)=O)cc1 (configuration not stated),-7.14% (inactive)
13,CCCCNC(=O)c1ccccc1NC(=O)C1=C(C)OCCS1,-4.46% (inactive)
14,Cc1c(-c2ccccc2)nc(N)c(C#N)c1-c1cccs1,-5.86% (inactive)
15,O=C(COC(=O)/C=C/c1nc2ccccc2s1)Nc1ccccc1Oc1ccccc1,1.93% (inactive)
16,CN(C)/C(=N\OC(=O)c1ccccc1)c1nonc1N,-4.7% (inactive)
17,Cc1c(Cl)cccc1NC(=O)CC1SC(=NCC2CCCO2)NC1=O (configuration not stated),-3.09% (inactive)
18,C=CCN1C(=O)C(O)(CC(=O)c2ccc(Cl)cc2)c2ccccc21 (configuration not stated),12.2% (inactive)
19,Cc1ccc(C(C(=O)NCc2ccco2)N(CC2CCCO2)C(=O)Cn2nnc3ccccc32)cc1 (configuration not stated),-1.09% (inactive)
